Published values from different studies.
Protocols differ between the studies behind these lines. pEC50, pIC50: −log10 of the molar value. Values after ≈ are worked out from the molar mass of the structure shown.

`O=C1OC[C@H]2OC(O)[C@H](O)[C@@H](O)[C@@H]2OC(=O)c2cc(O)c(O)c(O)c2-c2c(O)c(O)c3oc(=O)c4c(c(O)c(O)c5oc(=O)c2c3c54)-c2c1cc(O)c(O)c2O` (mixture of isomers) has an inhibition zone of 15 mm (Streptococcus mutans; microbial growth, disc diffusion; 500 µg/disc).
`CCOc1ccc(Nc2c3c(nc4ccccc24)CCC3)cc1` gave a pIC50 of 6.19 (Leishmania infantum; parasite growth, MTT; promastigote).
For `O=c1oc2c(O)c(O)cc3c(=O)oc4c(O)c(O)cc1c4c23`, the MBC was 200 mg/L (≈ 662 µM) (Streptococcus mutans; microbial killing, broth dilution).
For `C=C[C@]1(C)C[C@@H](OC(=O)CS[C@@H]2C[C@H]3CC[C@@H](C2)N3C)[C@]2(C)[C@H](C)CC[C@]3(CCC(=O)[C@H]32)[C@@H](C)[C@@H]1O`, the MIC90 was 0.0312 mg/L (≈ 0.0604 µM) (Streptococcus pyogenes; microbial growth; clinical isolate).
The inhibition zone of `C[C@@H]1O[C@@H](OC[C@H]2O[C@@H](Oc3c(-c4ccc(O)c(O)c4)oc4cc(O)cc(O)c4c3=O)[C@H](O)[C@@H](O)[C@@H]2O)[C@H](O)[C@H](O)[C@H]1O` is reported as 14 mm (Streptococcus mutans; microbial growth, disc diffusion; 500 µg/disc).
For `COCCC(=O)Nc1ccccc1/N=c1\cc(-c2ccc3c(c2)OCO3)oc2ccccc12`, the inhibition was 7.96% (HCT-116; cell growth or viability, CCK-8; 1 µM).
For `c1ccc(Oc2ccc(Nc3c4c(nc5ccccc35)CCC4)cc2)cc1`, the pIC50 was 6.28 (Leishmania infantum; parasite growth, MTT; promastigote).
For `Oc1cc(O)c2c(c1)O[C@H](c1cc(O)c(O)c(O)c1)[C@@H](O)C2`, the MIC was 100 mg/L (≈ 327 µM) (Streptococcus mutans; microbial growth, broth dilution; 24 h).
The inhibition of `CCNc1nc2ccc(-c3c/c(=N\c4ccccc4NC(=O)CCN)c4ccccc4o3)cc2o1` is reported as 56% (HCT-116; cell growth or viability, CCK-8; 1 µM).
The pIC50 of `Cc1nc(Nc2ncc(C(=O)Nc3c(C)cccc3Cl)s2)cc(N2CC[C@H](O)C2)n1` is reported as under 5.00 (WSUDLCL2; cell growth or viability, ATP luminescence; 72 h).
For `COc1ccc2/c(=N/c3ccccc3NC(=O)[C@@H](N)CO)cc(-c3ccc4c(c3)OCCO4)oc2c1`, the inhibition was 14.7% (HCT-116; cell growth or viability, CCK-8; 1 µM).
The MIC90 of `CC1(C)S[C@@H]2[C@H](NC(=O)[C@H](N)c3ccccc3)C(=O)N2[C@H]1C(=O)O` is reported as 0.5 mg/L (≈ 1.43 µM) (Streptococcus pyogenes; microbial growth; clinical isolate).
With `O=C(Nc1ccccc1/N=c1\cc(-c2ccc3c(c2)OCO3)oc2ccccc12)N1CCNCC1` the inhibition was 15.1% (HCT-116; cell growth or viability, CCK-8; 1 µM).
With `C[C@@H]1[C@H](O)[C@@H](C)/C=C/C=C/C=C/C=C/C=C/C=C/C=C/[C@H](O[C@@H]2O[C@H](C)[C@@H](O)[C@H](N)[C@@H]2O)C[C@@H]2O[C@](O)(C[C@@H](O)C[C@@H](O)[C@H](O)CC[C@@H](O)C[C@@H](O)CC(=O)O[C@H]1C)C[C@H](O)[C@H]2C(=O)O` the pEC50 was 5.82 (Leishmania infantum; parasite growth, MTT; promastigote).
With `CC(C)(C)[C@H](N)C(=O)Nc1ccccc1/N=c1\cc(-c2ccc3c(c2)OCCO3)oc2cc(F)ccc12` the inhibition was -0.56% (HCT-116; cell growth or viability, CCK-8; 1 µM).
`CN[C@H](CC(C)C)C(=O)N[C@H]1C(=O)N[C@@H](CC(N)=O)C(=O)N[C@H]2C(=O)N[C@H]3C(=O)N[C@H](C(=O)N[C@H](C(=O)O)c4cc(O)cc(O)c4-c4cc3ccc4O)[C@H](O)c3ccc(c(Cl)c3)Oc3cc2cc(c3O[C@@H]2O[C@H](CO)[C@@H](O)[C@H](O)[C@H]2O[C@H]2C[C@](C)(N)[C@H](O)[C@H](C)O2)Oc2ccc(cc2Cl)[C@H]1O` gave an MIC90 of 1 mg/L (≈ 0.69 µM) (Streptococcus pyogenes; microbial growth; clinical isolate).
